Screening results deposited in PubChem by The Scripps Research Institute Molecular Screening Center.
Shown are actives, neighbours in structure and some others; about 4.6% of the full set was active somewhere.
CHO parental Ca: counter-screen for OX1R antagonists: effect in parental CHO cells; AID 463079; parental CHO-K1, ATP-induced calcium, Fluo-8 fluorescence; 330,000 compounds, 0.63% hits; inhibition, % at 5.6 µM;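 active = inhibition above that plate's mean sample inhibition plus 3 SD, cut at about 26% in these data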;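 note: 0% = ATP-challenged DMSO wells and 100% = DMSO wells without ATP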
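Material: parental CHO cells / Compound: single nominal dose of 5.6 µM per compound / Signal: Fluo-8 fluorescence / Replicates: singlicate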
GPR7 antagonist: blocks human GPR7 receptor signaling; 290,000 compounds, 1.1% hits; inhibition, % at 4.4 µM; P48145; GPR7-expressing cells, fluorescence antagonist assay; in the data active = inhibition above about 16%, passing the limit was not always enough;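 note: cells stimulated with the agonist NPW; 0% = agonist with vehicle and 100% = vehicle without agonist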
OX1R antag-1: OX1R (human) antagonism; O43613; OX1R-expressing cells, FRET antagonist read-out; inhibition, % at 6.6 µM; 330,000 compounds, 1.8% hits; in the data active = inhibition mostly above about 38%, no sharp cut-off; inactive = mostly below about 40%;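 note: 0% = agonist challenge alone and 100% = reference antagonist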
Target sequence (O43613 whole entry, looked up): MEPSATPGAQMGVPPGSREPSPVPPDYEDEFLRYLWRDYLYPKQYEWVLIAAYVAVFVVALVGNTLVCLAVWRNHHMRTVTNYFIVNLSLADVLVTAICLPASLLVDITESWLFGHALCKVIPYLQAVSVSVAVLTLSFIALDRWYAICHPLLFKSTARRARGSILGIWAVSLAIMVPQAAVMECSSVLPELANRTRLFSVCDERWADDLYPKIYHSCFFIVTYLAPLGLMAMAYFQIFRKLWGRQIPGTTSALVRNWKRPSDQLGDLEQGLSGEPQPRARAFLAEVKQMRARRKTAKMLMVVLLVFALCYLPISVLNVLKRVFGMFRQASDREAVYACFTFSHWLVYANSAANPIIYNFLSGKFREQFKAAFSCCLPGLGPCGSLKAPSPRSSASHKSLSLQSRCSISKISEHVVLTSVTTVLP
TAAR1 ag: human TAAR1 agonism; 360,000 compounds, 0.99% hits; activation, % at 3 µM; Q96RJ0; CHO RD-HGA16 TAAR1, Fluo-8 calcium fluorescence; vehicle wells 0%, saturating PEA agonist 100%;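 active = activation above the mean activation of all test compounds in the run plus 3 SD, cut at about 38% in these data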
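Test system: RD-HGA16 (CHO) cells co-expressing Gα16 and hTAAR1 / Benchmarks: DMSO vehicle as 0%, PEA at EC100 as 100% / Repeats: no replicates (n 1) / Measure: % activation from peak over basal fluorescence ratio, DMSO-to-PEA scaled / Timing: 17-24 h plating, Fluo-8 75 min 37 °C, 30 min RT / Technique: kinetic Fluo-8 calcium fluorescence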
TAAR1 antagonist: antagonists of human TAAR1; inhibition, % at 3 µM; Q96RJ0; AID 624466; CHO RD-HGA16 TAAR1, Fluo-8 calcium fluorescence, antagonist; 360,000 compounds, 1.5% hits;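 active = inhibition above a per-plate cutoff, the mean inhibition of test compounds on that plate plus 3 SD, cut at about 49% in these data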;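 note: 0% = DMSO plus EC80 beta-PEA response and 100% = DMSO alone without agonist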
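test system = CHO RD-HGA16 cells bearing hTAAR1 | replication = singlicate | controls = DMSO-only wells and EC80 β-PEA-stimulated wells | reagent = EC80 β-phenethylamine stimulus | read-out basis = percent inhibition of PEA-evoked calcium signal, max/basal emission ratio | schedule = seeding 17-24 h prior, 75-min 37 °C, 30-min RT dye loading | signal = kinetic Fluo-8 calcium fluorescence measurement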
OX1R antag-2: human HCRTR1 antagonism. CHO/OX1R cells, Fluo-8 calcium fluorescence, orexin A. inhibition, % at 5 µM. 330,000 compounds, 0.43% hits. AID 434989;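 active = inhibition above its plate's threshold, mean inhibition of all tested compounds on the plate plus 3 SD, cut at about 37% in these data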;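 note: 0% = orexin A challenge wells and 100% = SB-334867-A antagonist wells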
GPR7 antag conf: human GPR7 antagonism, confirmation assay; 2,400 compounds, 52% hits; shares compounds with GPR7 antagonist; GPR7-expressing cells, calcium fluorescence antagonist mode; inhibition, % at 4.4 µM; in the data active = inhibition above about 24%;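 note: stimulated with the GPR7 agonist NPW; 0% = agonist plus vehicle and 100% = vehicle alone without agonist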
MCHR1 antagonist: counter-screen for GPR7 antagonists: antagonists of human MCHR1. AID 2148. inhibition, % at 4.4 µM. shares compounds with GPR7 antagonist. 2,400 compounds, 62% hits. MCHR1-expressing cells, fluorescence antagonist assay; in the data active = inhibition above about 22%;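 note: 0% = vehicle with agonist and 100% = vehicle without agonist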
Numbers without * were called inactive; / = no result shown.

SMILES	CHO parental Ca	GPR7 antagonist	OX1R antag-1	TAAR1 ag	TAAR1 antagonist	OX1R antag-2	GPR7 antag conf	MCHR1 antagonist
COc1ccccc1CC1(C)C(=O)Nc2c(Cl)cccc21 (configuration not stated)	/	/	/	0	4	/	/	/
O=C(Nc1ccccc1)Nc1ncc([N+](=O)[O-])s1	/	23*	/	22	0	/	20	53*
CCCCn1nnnc1C1(C)CCC(=O)N1Cc1cc(OC)ccc1OC (configuration not stated)	/	/	/	1	-3	/	/	/
Cc1cccc(C)c1NC(=O)CN(C)CC(=O)Nc1ccccc1Oc1ccccc1	-20	32*	21	7	6	-10	26*	26*
CCCc1nc2cc(C)c(Br)c(C)n2c1Cc1ccccc1OC	/	/	/	2	-7	/	/	/
CCC1CCCCN1C(=S)NN=C(C)c1ccccn1 (configuration not stated)	/	/	/	3	-36	/	/	/
CCc1nc2ccc(C(=O)NCc3cccs3)cn2c1N(C)Cc1nccs1	/	/	/	2	18	/	/	/
Clc1ccc(CN(Cc2ccc(Cl)cc2)c2nn[nH]n2)cc1	-5	26*	31	-2	0	2	25*	21
C=CCC1(CC=C)CCCN1C(=O)c1cc(COc2cncc(Cl)c2)on1	65*	38*	43	0	25	31	28*	52*
CNC(=O)/C(C#N)=C/c1c(N(Cc2ccccc2)Cc2ccccc2)nc2c(C)cccn2c1=O	-3	39*	14	18	22	-16	23	49*
COc1ccc(Cn2nnnc2CN2CCC(c3nc4ccccc4s3)CC2)cc1	-4	29*	13	21	43	-4	36*	64*
Cc1nc2ccc(S(=O)(=O)Nc3ccccc3C)cc2s1	-17	25*	16	/	/	-12	9	35*
Cc1ccc(C(O)(C(=O)NN(C(=O)c2ccccc2)c2ccccc2)c2ccc(C)cc2)cc1	-2	36*	25	5	6	-5	39*	23*
COc1ccc(CC(=O)O/N=C(\N)c2ccccn2)cc1OC	/	24*	/	6	-8	/	-2	5
c1ccc(COc2ccc(Nc3ncnc4nc[nH]c34)cc2)cc1	3	34*	14	10	56*	-12	-19	23*
COc1cc(CNc2ccccc2Oc2cc(=O)n(C)c(=O)n2C)cc(OC)c1OC	-7	37*	16	3	8	-17	25*	24*
CCc1cc(=O)oc2cc(OCC(=O)N3CCC(C(=O)O)CC3)ccc12	-11	-11	6	1	-11	11	/	/
O=C(Nc1ccc(N2CCN(c3ncccc3C(F)(F)F)CC2)nc1)c1cccs1	17	21*	22	22	75*	8	35*	81*
O=[N+]([O-])c1ccc2c(c1)CO[C@]21O[C@H](CCO)C[C@H](O)[C@H]1O	/	/	/	3	3	/	/	/
O=C(O)c1ccc(CN2C(=O)c3ccc(Oc4ccc([N+](=O)[O-])cc4)cc3C2=O)cc1	-2	39*	13	2	4	2	12	16
O=C(N[C@H](C(=O)N1CCC[C@H]1C(=O)NC1CCCC1)C1CCCCC1)c1ccc(Cl)cc1Cl	/	/	/	-1	-14	/	/	/
N=c1c(C(=O)NC2CCCCC2)cc2c(=O)n3ccccc3nc2n1CCc1ccccc1	-4	32*	31	5	-9	-1	39*	25*
COc1ccccc1NC(=O)C1CC(C)OC1=O (configuration not stated)	-9	/	1	1	-26	-5	/	/
